# pIC50: −log10 of the molar value.
# Tested on: HT-29
# Test: Cytotoxicity against human HT-29 cells after 96 hrs by MTT assay
# Assay type: functional, cell-based
# Details: HT-29, 96 h
# Summary of the method: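 HT-29 cells in RPMI-1640 with 10% newborn calf serum, 37 °C, 5% CO2. Seeded at 5 × 10^3 cells/well and grown 24 h, then given fresh medium with graded compound concentrations for 96 h. MTT (5 mg/mL stock) added for 1–2 h at 37 °C. Formazan dissolved in DMSO and read at 570 nm; viability taken as absorbance fraction of untreated wells. Run in triplicate, mean ± SD.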
row,SMILES,pIC50
1,COc1cc2c3c(c1O)-c1c(cc(OC)c(OC)c1OC)CC[C@@H]3N(C)CC2=O,4.65
2,COc1cc2c(cc1O)[C@H](CCc1cc(OC)c(OC)c(OC)c1)N(C(=O)C(F)(F)F)CC2,< 4.30
3,COc1cc2c3c(c1O)-c1c(cc(OC)c(OC)c1OC)CC[C@@H]3N(S(C)(=O)=O)CC2,5.10
4,COc1cc2c3c(c1O)-c1c(cc(OC)c(OC)c1OC)CC[C@@H]3N(S(=O)(=O)C(F)(F)F)CC2,4.98
5,COc1cc2c3c(c1O)-c1c(cc(OC)c(OC)c1OC)CC[C@@H]3N(C(C)=O)CC2,4.88
6,COc1cc2c3c(c1O)-c1c(cc(OC)c(OC)c1OC)CC[C@@H]3N(C(=O)C(F)(F)F)CC2,5.19
7,COC1=C[C@@]23CCN(S(C)(=O)=O)[C@@H](CCc4cc(OC)c(OC)c(OC)c42)C3=CC1=O,< 4.30
8,COC1=C[C@@]23CCN(S(=O)(=O)C(F)(F)F)[C@@H](CCc4cc(OC)c(OC)c(OC)c42)C3=CC1=O,4.80
9,COC1=C[C@@]23CCN(S(=O)(=O)c4ccc(C)cc4)[C@@H](CCc4cc(OC)c(OC)c(OC)c42)C3=CC1=O,4.37
10,COC1=C[C@@]23CCN(C(C)=O)[C@@H](CCc4cc(OC)c(OC)c(OC)c42)C3=CC1=O,4.42
11,COC1=C[C@@]23CCN(C(=O)C(F)(F)F)[C@@H](CCc4cc(OC)c(OC)c(OC)c42)C3=CC1=O,< 4.30
12,COc1cc2c(cc1O)[C@@H]1CCc3cc(OC)c(OC)c(OC)c3[C@H]2CN1S(C)(=O)=O,4.94
13,COc1cc2c(cc1O)[C@@H]1CCc3cc(OC)c(OC)c(OC)c3[C@H]2CN1S(=O)(=O)c1ccc(C)cc1,4.97
14,COc1cc2c(cc1O)[C@@H]1CCc3cc(OC)c(OC)c(OC)c3[C@H]2CN1C(C)=O,< 4.30
15,COc1cc2c(cc1O)[C@@H]1CCc3cc(OC)c(OC)c(OC)c3[C@H]2CN1C(=O)C(F)(F)F,4.56
16,COc1cc2c(cc1OC(C)=O)[C@@H]1CCc3cc(OC)c(OC)c(OC)c3[C@H]2CN1C(=O)C(F)(F)F,4.39
17,COc1cc2c(c(OC)c1OC)[C@H]1CN(S(=O)(=O)c3ccc(C)cc3)[C@@H](CC2)C2=CC(=O)C(=O)C=C21,5.18
18,COc1cc2c(cc1O)[C@H]1CCc3cc(OC)c(OC)c(OC)c3[C@@H](C2)N1Cc1ccccc1,5.04
19,COc1cc2c(cc1OC(C)=O)[C@H]1CCc3cc(OC)c(OC)c(OC)c3[C@@H](C2)N1Cc1ccccc1,4.66
20,COc1cc2c(cc1OC)[C@H]1CCc3cc(OC)c(OC)c(OC)c3[C@@H](C2)N1C,< 4.30
21,COc1cc2c(cc1O)[C@H]1CCc3cc(OC)c(OC)c(OC)c3[C@@H](C2)N1C,< 4.30
22,COc1cc2c(cc1OC(C)=O)[C@H]1CCc3cc(OC)c(OC)c(OC)c3[C@@H](C2)N1C,4.36

row,SMILES,pIC50
1,COC1=CC2(C=C(OC)C1=O)CC[C@H]1c3c(cc(OC)c(O)c32)CCN1S(=O)(=O)C(F)(F)F,4.33
2,COC1=CC2(C=C(OC)C1=O)CC[C@H]1c3c(cc(OC)c(O)c32)CCN1C(C)=O,4.34
3,COC1=CC2(C=C(OC)C1=O)CC[C@H]1c3c(cc(OC)c(O)c32)CCN1C,< 4.30
4,COc1cc2c3c(c1O)-c1c(cc(OC)c(OC)c1OC)CC[C@@H]3N(S(=O)(=O)C(F)(F)F)CC2=O,5.94
5,COc1cc2c(c(OC)c1OC)-c1c(OC(C)=O)c(OC)cc3c1[C@H](CC2)N(C)CC3=O,4.57
6,COc1cc2c(c(OC)c1OC)-c1c(OC(=O)Oc3ccccc3)c(OC)cc3c1[C@H](CC2)N(C)CC3=O,4.51
7,COc1cc2c3c(c1O)-c1c(cc(OC)c(OC)c1OC)CC[C@@H]3N(S(C)(=O)=O)C(O)C2=O (some centres undefined),< 4.30
8,COc1cc2c3c(c1O)-c1c(cc(OC)c(OC)c1OC)CC[C@@H]3N(C(=O)C(F)(F)F)C=C2,6.16
9,COc1cc2c(c(OC)c1OC)-c1c(OC(C)=O)c(OC)cc3c1[C@H](CC2)N(C(=O)C(F)(F)F)C=C3,5.90
10,COc1cc2c(c(OC)c1OC)-c1c(OS(=O)(=O)C(F)(F)F)c(OC)cc3c1C(=CC2)N(S(=O)(=O)C(F)(F)F)C=C3,5.00
11,COc1cc2ccnc3c2c(c1O)-c1c(cc(OC)c(OC)c1OC)CC3,6.75
12,COc1cc2c(c(OC)c1OC)-c1c(OC(C)=O)c(OC)cc3ccnc(c13)CC2,6.72
13,COc1cc2c(c(OC)c1OC)-c1c(OC(=O)C3CCCCC3)c(OC)cc3ccnc(c13)CC2,6.00
14,COc1cc2c(c(OC)c1OC)-c1c(OC(=O)c3ccccc3)c(OC)cc3ccnc(c13)CC2,5.59
15,COC(=O)Oc1c(OC)cc2ccnc3c2c1-c1c(cc(OC)c(OC)c1OC)CC3,6.74
16,COc1cc2c(c(OC)c1OC)-c1c(OC(=O)OCC(Cl)(Cl)Cl)c(OC)cc3ccnc(c13)CC2,6.64
17,COc1cc2c(c(OC)c1OC)-c1c(OC(=O)Oc3ccccc3)c(OC)cc3ccnc(c13)CC2,6.88
18,COc1cc2c(c(OC)c1OC)-c1c(OC(=S)n3ccnc3)c(OC)cc3ccnc(c13)CC2,6.53
19,COc1cc2c(c(OC)c1OC)-c1c(OS(C)(=O)=O)c(OC)cc3ccnc(c13)CC2,4.61
20,COc1cc2c(c(OC)c1OC)-c1c(OS(=O)(=O)C(F)(F)F)c(OC)cc3ccnc(c13)CC2,4.61
21,COC1=CC2=C3c4c(c(OC)cc5ccnc(c45)CC2)O[C@]3(OC)C1=O,4.62

# Tested on: HT-29
# Test: Cytotoxicity against human HT-29 cells
# Details: not given
row,SMILES,pIC50
1,COc1cc2c(c(OC)c1OC)-c1ccc(OC)c(=O)cc1[C@@H](NC(C)=O)CC2 [COLCHICINE],8.10
